Assays:
MDCK [1] = test: Cytotoxicity against dog MDCK cells assessed as loss of cell viability incubated for 24 hrs followed by compound wash out measured after 24 hrs by trypan blue exclusion assay; type: cell-based, Canis lupus familiaris
Outline: (§1)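 Confluent MDCK monolayers plated at 2×10^5/ml were treated after 24 h with compound at 5–40 μg/ml and incubated a further 24 h. Assessed by microscopic examination of morphology, Trypan blue exclusion for viability, and cell counts for multiplication rate.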

MDCK [2] = test: Cytotoxicity against dog MDCK cells assessed as morphological alterations incubated for 24 hrs followed by compound wash out measured after 24 hrs by microscopic analysis; type: cell-based, Canis lupus familiaris; outline: as §1
MDCK [3] = test: Cytotoxicity against dog MDCK cells assessed as modification of cell multiplication rate incubated for 24 hrs followed by compound wash out measured after 24 hrs by cell counting analysis; type: cell-based, Canis lupus familiaris; outline: as §1
MDCK [4] = test: Cytotoxicity against dog MDCK cells assessed as morphological alterations at 40 ug/mL incubated for 24 hrs followed by compound wash out measured after 24 hrs by microscopic analysis; type: cell-based, Canis lupus familiaris; outline: as §1
Influenza A virus = test: Antiviral activity against Influenza virus A/Puerto Rico/8/34 H1N1 infected in dog MDCK cells incubated at 1 hr post-infection measured after 24 hrs by hemagglutininating unit assay; type: functional, organism-based; conditions: A/Puerto Rico/8/1934(H1N1)
Outline: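 MDCK cells infected with PR8; 1 h after adsorption they were washed, and compound (5–20 μg/ml) or DMSO was added and kept on throughout. Virus released into the supernatant was titrated by HAU assay 24 h p.i. Yield is a percentage of control infected cells given 0.02% DMSO. Means of four experiments, each in duplicate.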

Structure (SMILES)	Activity (MDCK [1])	Activity (MDCK [2])	Activity (MDCK [3])	Activity (MDCK [4])	Activity (Influenza A virus)
O=C(/C=C/c1ccc(O)c(O)c1)c1ccc(O)cc1	Dose-dependent effect	Dose-dependent effect	Dose-dependent effect	–	–
COc1ccc(C(=O)/C=C/c2ccc(F)cc2)c(O)c1	Dose-dependent effect	Dose-dependent effect	Dose-dependent effect	–	–
Cc1ccc(/C=C/C(=O)c2ccc(O)cc2O)cc1	Dose-dependent effect	Dose-dependent effect	Dose-dependent effect	–	–
O=C1/C(=C/c2ccc(O)c(O)c2)CCC/C1=C\c1ccc(O)c(O)c1	Dose-dependent effect	Dose-dependent effect	Dose-dependent effect	–	–
O=C(/C=C/c1ccc(O)c(O)c1)c1ccc(O)cc1O [BUTEIN]	Dose-dependent effect	Dose-dependent effect	Dose-dependent effect	–	–
O=C(/C=C/c1ccc(O)c(O)c1)/C=C/c1ccc(O)c(O)c1	Dose-dependent effect	Dose-dependent effect	Dose-dependent effect	–	–
O=C(/C=C/c1ccc(Cl)cc1)c1ccccc1O	Non-toxic	Non-toxic	Non-toxic	Toxic	Dose-dependent effect
CCOC(=O)C1C/C(=C\c2ccc(O)c(O)c2)C(=O)/C(=C/c2ccc(O)c(O)c2)C1 (stereo unspecified)	Dose-dependent effect	Dose-dependent effect	Dose-dependent effect	–	–
CCCN1C/C(=C\c2ccc(O)c(O)c2)C(=O)/C(=C/c2ccc(O)c(O)c2)C1	Dose-dependent effect	Dose-dependent effect	Dose-dependent effect	–	–
O=C(/C=C/c1ccc(O)c(O)c1)c1ccccc1	Dose-dependent effect	Dose-dependent effect	Dose-dependent effect	–	–
O=C(/C=C/c1ccc(O)cc1)c1cc(O)cc(O)c1	Non-toxic	Non-toxic	Non-toxic	Toxic	Dose-dependent effect
Nc1cccc(C(=O)/C=C/c2ccc(O)c(O)c2)c1	Dose-dependent effect	Dose-dependent effect	Dose-dependent effect	–	–
COc1ccc(/C=C/C(=O)c2ccc(O)cc2O)cc1	Dose-dependent effect	Dose-dependent effect	Dose-dependent effect	–	–
O=C(/C=C/c1cc(O)cc(O)c1)c1ccc(O)cc1	Dose-dependent effect	Dose-dependent effect	Dose-dependent effect	–	–

From ChEMBL document CHEMBL2146419, “Effects of polyphenol compounds on influenza A virus replication and definition of their mechanism of action” (Bioorg Med Chem, 2012)
